≈ marks a conversion by molar mass, not a printed value. Where “and” joins values, the source holds several entries; their conditions need not be identical. Equal entries are not always repeated.

Experimental findings from ChEMBL document CHEMBL1122078, “Inhibitors of blood platelet aggregation. Activity of some 1H-benz[de]isoquinolinecarboximidamides on the in vivo blood platelet aggregation induced by collagen” (J Med Chem, 1982) are described below.

Data set [1] has as its system Rattus norvegicus. The data set is described as follows: (§1) Compound was tested in the rat after intraperitoneal administration for its ability to inhibit the in vivo blood platelet aggregation induced by collagen; Not determined because of toxicity. It is filed as functional, organism-based. The method in brief:
(§2)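 Male Wistar rats dosed ip at 0.2 mmol/kg/day for 5 days, with a placebo group run in parallel. On day 5 rats were anesthetized with pentobarbitone (40-50 mg/kg ip) and collagen was infused through a cannula in the right common carotid. Blood was taken into EDTA at 60 and 90 s. Platelets were Coulter-counted after thrombo-oil separation. Read-out: rise in circulating platelets versus placebo, at 60 s unless noted.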

Data set [2] has as its system Rattus norvegicus. The data set is described as follows: Compound was tested in the rat after peroral administration for its ability to inhibit the in vivo blood platelet aggregation induced by collagen,. It is filed as organism-based. As to conditions: po. The method in brief: (§3)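 Oral dosing of male Wistar rats at 0.2 mmol/kg/day for 5 days, alongside a placebo group. On day 5 under pentobarbitone anesthesia, collagen was infused via a cannula in the right common carotid artery. EDTA blood samples were taken 60 and 90 s after the start of infusion, and platelets were counted by Coulter counter. Value is the increase in circulating platelets relative to placebo, at 60 s unless stated.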

The nature of data set [3]: Aqueous solubility at room temperature. It is filed as physicochemical. To be noted: water; read-out: S. The method in brief: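 Solubility in water, given in mg/mL, determined at room temperature.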
The subject of data set [4] is Rattus norvegicus. In words: In vivo inhibition of blood platelet aggregation induced by collagen, intraperitoneal administration. It is filed as functional. An outline of the steps:
as §2

Data set [5] relates to Rattus norvegicus. In words: (§4) Compound was tested in the rat after peroral administration for its ability to inhibit the in vivo blood platelet aggregation induced by collagen. Format: functional. The method in brief: as §3
The subject of data set [6] is Rattus norvegicus. Described as §1. Format: organism-based. As to conditions: ip. An outline of the steps: as §2
The subject of data set [7] is Rattus norvegicus. The data set is described as §4. It is filed as ADME, organism-based. As to conditions: po. An outline of the steps: as §3
Data set [8] deals with Rattus norvegicus. In words: Compound was tested in the rat after intraperitoneal administration for its ability to inhibit the in vivo blood platelet aggregation induced by collagen. It is filed as ADME, organism-based. As to conditions: po, in the assay text read “oral” for “intraperitoneal”.
For data set [9], the system named is Rattus norvegicus. In words: Compound was tested in the rat after peroral administration for its ability to inhibit the in vivo blood platelet aggregation induced by collagen; Only at 90s after collagen administration. Format: organism-based. As to conditions: po. An outline of the steps:
as §3

As to `N/C(=N\c1ccc([N+](=O)[O-])cc1)N1Cc2cccc3c2C(CCC3)C1` (stereo not given), the results for the Increase result in the data set with Rattus norvegicus [1] and in the data set with Rattus norvegicus [2] were “Toxic” and -7%, respectively. As for `N=C(Nc1ccccc1)N1Cc2cccc3c2C(CCC3)C1` (stereo not given), the solubility in data set [3] was below 3000 µg/mL. Also, the Increase in the data set with Rattus norvegicus [4] is -11%. As for `C/N=C(\N)N1Cc2cccc3c2C(CCC3)C1` (stereo not given), the solubility in data set [3] is below 3000 µg/mL. The Increase in the data set on Rattus norvegicus [5] was 30% and 12%. Regarding `Cl.N/C(=N\O)N1Cc2cccc3cccc(c23)C1`, the solubility in [3] is 4000 µg/mL. The Increase with Rattus norvegicus [4] is 36% and 23%. `N=C(Nc1ccc(S(N)(=O)=O)cc1)N1Cc2cccc3c2C(CCC3)C1` (stereo not given): the solubility in [3] was below 3000 µg/mL. For the same compound, the Increase in the data set with Rattus norvegicus [5] is reported as 3%. Turning to `CN(C)c1ccc(NC(=N)N2Cc3cccc4c3C(CCC4)C2)cc1.Cl` (stereo not given), the solubility in data set [3] was found to be 4000 µg/mL. The Increase in the data set with Rattus norvegicus [5] is reported as 4%. Take `Cl.N/C(=N\O)N1Cc2cccc3c(Cl)ccc(c23)C1`: the solubility in data set [3] was found to be 3000 µg/mL. In the data set on Rattus norvegicus [4], the Increase was 44% and 18%. As to `CN(C)/N=C(/N)N1Cc2cccc3cccc(c23)C1.Cl`, the solubility in data set [3] is 25000 µg/mL. Besides, the Increase in the data set with Rattus norvegicus [5] is on record as -2%.

For `Cl.N=C(N)N1Cc2cccc3c(Cl)ccc(c23)C1`, in [3], the solubility is 2500 µg/mL. Also, the Increase result in the data set on Rattus norvegicus [6] is given as “Toxic”. For the compound `N/C(=N\c1ccc(N)cc1)N1Cc2cccc3c2C(CCC3)C1` (stereo not given), the solubility in data set [3] is below 5000 µg/mL. Further, the Increase with Rattus norvegicus [7] was 8%; with Rattus norvegicus [6], “Toxic”. On to `Cc1ccc2c3c(cccc13)CN(C(=N)NO)C2.Cl`, for which the solubility in [3] was 5000 µg/mL. Further, the Increase with Rattus norvegicus [4] was 16% and 14%. For the compound `Cl.N/C(=N\O)N1Cc2cccc3c2C(CCC3)C1` (stereo not given), the solubility in data set [3] came to 12000 µg/mL. Moreover, the Increase in the data set with Rattus norvegicus [4] was 42% and 23%. As to `COc1ccc(NC(=N)N2Cc3cccc4cccc(c34)C2)cc1`, the solubility in [3] was below 5000 µg/mL. Also, the Increase in the data set with Rattus norvegicus [4] is -2%. For `C/N=C(\NC)N1Cc2cccc3c2C(CCC3)C1` (stereo not given), in that order: 20000 µg/mL (≈ 82.2 mM) and 2%. Taken in the same sequence, the figures for `C/N=C(/NC)N1Cc2cccc3cccc(c23)C1` were 25000 µg/mL (≈ 104 mM) and 1%. `Cl.N=C(N)N1Cc2cccc3c2C(CCC3)C1` (stereo not given): the solubility in data set [3] is 60000 µg/mL. Regarding `Cl.Cl.N/C(=N\c1ccc(N)cc1)N1Cc2cccc3cccc(c23)C1`, in [3], the solubility was 60000 µg/mL. In addition, the Increase with Rattus norvegicus [5] worked out at 8%. Take `COc1cc2c3c(c1OC)CCCC3CN(C(=N)NO)C2.Cl` (stereo not given): the solubility in [3] was above 50000 µg/mL.

For the compound `Br.N/C(=N\c1ccc(C(=O)O)cc1)N1Cc2cccc3c2C(CCC3)C1` (stereo not given), the solubility in data set [3] is below 3000 µg/mL. The Increase in the data set with Rattus norvegicus [5] is recorded as 2%.

For the compound `COc1ccc(NC(=N)N2Cc3cccc4c3C(CCC4)C2)cc1` (stereo not given), in data set [3], the solubility was below 3000 µg/mL. In addition, the Increase in the data set on Rattus norvegicus [7] is on record as 7%; in the data set on Rattus norvegicus [6] it was “Toxic”. As to `COc1ccc2c3c1CCCC3CN(C(=N)N)C2.Cl` (stereo not given), the solubility in data set [3] was 17000 µg/mL. Take `Cl.N=C(Nc1ccc(C(N)=O)cc1)N1Cc2cccc3c2C(CCC3)C1` (stereo not given): the solubility in [3] was below 3000 µg/mL. The Increase in the data set on Rattus norvegicus [5] amounted to 7%. With `Cl.N/N=C(/N)N1Cc2cccc3c2C(CCC3)C1` (stereo not given), in data set [3], the solubility came out at 60000 µg/mL. For the compound `Cc1ccc2c3c1CCCC3CN(C(=N)NO)C2.Cl` (stereo not given), the solubility in [3] came to 18000 µg/mL. The Increase in the data set on Rattus norvegicus [4] worked out at 45%.

`Cl.N=C(N)N1Cc2cccc3cccc(c23)C1`: the solubility in data set [3] turned out to be 10000 µg/mL. Moreover, the Increase in the data set with Rattus norvegicus [4] is 38% and 28%. For the compound `CC(C)=N/N=C(\N)N1Cc2cccc3c2C(CCC3)C1.Cl` (stereo not given), the figures for the Increase entry in the data set on Rattus norvegicus [1] and in the data set with Rattus norvegicus [2] were “Toxic” and 0%, respectively. Regarding `N#CNC(=N)N1Cc2cccc3c2C(CCC3)C1` (stereo not given), in [3], the solubility is below 3000 µg/mL. For the same compound, the Increase in the data set with Rattus norvegicus [4] is recorded as 1%. Turning to `Cc1ccc2c3c1CCCC3CN(C(=N)N)C2.Cl` (stereo not given), the solubility in data set [3] is 16000 µg/mL. Moreover, the Increase is given as 16% in the data set with Rattus norvegicus [8] and “Toxic” in the data set with Rattus norvegicus [6].

For the compound `CC(=O)NC(=N)N1Cc2cccc3cccc(c23)C1.Cl`, the solubility in [3] was 35000 µg/mL. Further, the Increase in the data set with Rattus norvegicus [4] came to 17%. For the compound `N=C(Nc1ccc(Cl)cc1)N1Cc2cccc3c2C(CCC3)C1` (stereo not given), the solubility in data set [3] was below 4000 µg/mL. In addition, the Increase in the data set with Rattus norvegicus [5] amounted to 7%. Taken in the same sequence, the figures for `COc1cc2c3c(cccc3c1)CN(C(=N)NO)C2.Cl` were 18000 µg/mL and -5%.

As for `COc1ccc2c3c1CCCC3CN(C(=N)NO)C2.Cl` (stereo not given), the Increase came to 8% with Rattus norvegicus [9] and 70% in the data set with Rattus norvegicus [4]. Moreover, the solubility in [3] is 5000 µg/mL.

With `Cl.N/N=C(/N)N1Cc2cccc3cccc(c23)C1`, in data set [3], the solubility was 10000 µg/mL.
